Measured values taken from ChEMBL document CHEMBL1140228, “Identification of small molecular weight inhibitors of Src homology 2 domain-containing tyrosine phosphatase 2 (SHP-2) via in silico database screening combined with experimental assay” (J Med Chem, 2008).
Residue numbers refer to the chain shown, from its start. Activity calls are given as the source filed them. The rule behind the calls is not given here.

Experiments:
[1] = target: T1, Tyrosine-protein phosphatase non-receptor type 11 (Homo sapiens) (UniProt Q06124); test: Binding affinity to SHP2 PTP domain assessed as quenching of enzyme fluorescence by fluorescence titration assay
T1 sequence (whole entry): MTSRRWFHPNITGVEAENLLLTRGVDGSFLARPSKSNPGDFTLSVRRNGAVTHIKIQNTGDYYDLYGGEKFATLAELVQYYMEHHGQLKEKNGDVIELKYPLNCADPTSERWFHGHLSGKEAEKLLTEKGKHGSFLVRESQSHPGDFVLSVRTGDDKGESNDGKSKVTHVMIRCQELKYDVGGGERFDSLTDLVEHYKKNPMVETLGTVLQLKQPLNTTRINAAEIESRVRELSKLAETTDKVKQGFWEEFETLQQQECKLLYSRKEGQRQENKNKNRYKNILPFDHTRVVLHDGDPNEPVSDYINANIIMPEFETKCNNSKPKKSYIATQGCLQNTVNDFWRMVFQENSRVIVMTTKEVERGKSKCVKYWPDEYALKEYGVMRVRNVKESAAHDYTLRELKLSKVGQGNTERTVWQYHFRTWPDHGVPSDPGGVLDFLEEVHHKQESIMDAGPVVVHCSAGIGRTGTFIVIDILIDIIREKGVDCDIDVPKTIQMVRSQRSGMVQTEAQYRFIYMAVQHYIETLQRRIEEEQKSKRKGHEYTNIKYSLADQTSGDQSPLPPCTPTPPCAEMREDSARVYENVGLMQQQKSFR
Summary of the method: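 Tryptophan fluorescence quenching of GST-SHP-2 PTP domain held at 3 μM in 20 mM Tris-HCl pH 7.5, titrated with increasing compound. Excitation 295 nm, emission 360–500 nm. Compound-alone fluorescence subtracted. Intensities are relative, not corrected for detector response.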

[2] = target: T1, Tyrosine-protein phosphatase non-receptor type 11 (Homo sapiens); test: Inhibition of GST-tagged SHP2
Summary of the method: (§1)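 GST-SHP-2 PTP domain (0.5 μg) preincubated 30 min at room temperature with compound or DMSO in 25 mM Tris-HCl pH 7.4, 50 mM NaCl, 5 mM DTT, 2.5 mM EDTA. Orthovanadate (100 μM) served as positive control.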

[3] = target: T1, Tyrosine-protein phosphatase non-receptor type 11 (Homo sapiens); test: Inhibition of GST-tagged SHP2 at 100 uM; summary of the method: as §1
[4] = target: T2, Tyrosine-protein phosphatase non-receptor type 11 (Mus musculus) (UniProt P35235); test: Inhibition of SHP2 assessed as blockade of IL3-induced ERK1/ERK2 activation in mouse Ba/F3 cells by immunoblotting; assay type: cell-based; conditions: BaF3
T2 sequence (whole entry): T1 sequence (whole entry) with M450V, A550V, K590R
Summary of the method: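 Ba/F3 cells deprived of IL-3 for 8 h, treated with compound 1 h before stimulation with IL-3 (2 ng/mL), and harvested at several times. Lysates immunoblotted for phospho-Erk, then stripped and reprobed for pan-Erk as loading control.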

[5] = tested on: T3, Tyrosine-protein phosphatase non-receptor type 11 (Mus musculus), P35235 [D61G]; test: Inhibition of EGF-induced SHP2 D61G mutant activation in mouse embryonic fibroblasts by immunocomplex phosphatase assay
T3 sequence (whole entry): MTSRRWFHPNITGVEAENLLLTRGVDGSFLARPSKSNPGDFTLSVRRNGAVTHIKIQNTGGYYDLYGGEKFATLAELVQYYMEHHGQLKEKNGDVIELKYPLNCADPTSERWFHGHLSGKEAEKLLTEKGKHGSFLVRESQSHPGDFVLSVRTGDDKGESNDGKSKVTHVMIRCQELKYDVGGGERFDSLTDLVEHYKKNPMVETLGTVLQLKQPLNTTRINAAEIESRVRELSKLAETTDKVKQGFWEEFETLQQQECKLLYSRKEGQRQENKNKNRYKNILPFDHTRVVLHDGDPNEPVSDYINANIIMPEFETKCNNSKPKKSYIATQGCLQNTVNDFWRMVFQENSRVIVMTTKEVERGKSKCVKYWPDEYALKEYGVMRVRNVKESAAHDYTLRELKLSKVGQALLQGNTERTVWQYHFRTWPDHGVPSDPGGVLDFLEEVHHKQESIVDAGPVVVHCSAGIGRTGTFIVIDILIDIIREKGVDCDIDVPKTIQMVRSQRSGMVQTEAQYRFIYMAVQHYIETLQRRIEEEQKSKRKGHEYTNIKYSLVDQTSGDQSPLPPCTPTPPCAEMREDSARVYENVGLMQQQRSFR
Summary of the method: (§2)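 WT or SHP-2 D61G/D61G knock-in MEFs starved overnight in serum-free medium, compound (100 μM) for the last 1 h, then EGF 10 min (50 ng/mL in methods, 20 ng/mL in legend). RIPA lysates (500 μg) immunoprecipitated with anti-SHP-2, washed in HNTG, then assayed by malachite green phosphatase assay.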

[6] = target: T2, Tyrosine-protein phosphatase non-receptor type 11 (Mus musculus); test: Inhibition of EGF-induced SHP2 activation in mouse embryonic fibroblasts by immunocomplex phosphatase assay; summary of the method: as §2
BaF3 = test: Antiproliferative activity against IL3-stimulated mouse BA/F3 cells assessed as decrease in cell growth after 72 hrs by MTS assay; assay type: functional, cell-based
Summary of the method: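 Ba/F3 (IL-3-dependent murine pro-B line) seeded at 2×10⁴ cells/well in RPMI-1640 with 10% FBS and mouse IL-3 (1 ng/mL), plus compound at 100 or 200 μM or DMSO. Cell number read by MTS after 72 h.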

[7] = target: T1, Tyrosine-protein phosphatase non-receptor type 11 (Homo sapiens); test: Inhibition of GST-tagged SHP2 at 200 uM; summary of the method: as §1
[8] = target: T4, Receptor-type tyrosine-protein phosphatase C (Homo sapiens) (UniProt P08575); test: Inhibition of GST-tagged CD45
T4 sequence (whole entry): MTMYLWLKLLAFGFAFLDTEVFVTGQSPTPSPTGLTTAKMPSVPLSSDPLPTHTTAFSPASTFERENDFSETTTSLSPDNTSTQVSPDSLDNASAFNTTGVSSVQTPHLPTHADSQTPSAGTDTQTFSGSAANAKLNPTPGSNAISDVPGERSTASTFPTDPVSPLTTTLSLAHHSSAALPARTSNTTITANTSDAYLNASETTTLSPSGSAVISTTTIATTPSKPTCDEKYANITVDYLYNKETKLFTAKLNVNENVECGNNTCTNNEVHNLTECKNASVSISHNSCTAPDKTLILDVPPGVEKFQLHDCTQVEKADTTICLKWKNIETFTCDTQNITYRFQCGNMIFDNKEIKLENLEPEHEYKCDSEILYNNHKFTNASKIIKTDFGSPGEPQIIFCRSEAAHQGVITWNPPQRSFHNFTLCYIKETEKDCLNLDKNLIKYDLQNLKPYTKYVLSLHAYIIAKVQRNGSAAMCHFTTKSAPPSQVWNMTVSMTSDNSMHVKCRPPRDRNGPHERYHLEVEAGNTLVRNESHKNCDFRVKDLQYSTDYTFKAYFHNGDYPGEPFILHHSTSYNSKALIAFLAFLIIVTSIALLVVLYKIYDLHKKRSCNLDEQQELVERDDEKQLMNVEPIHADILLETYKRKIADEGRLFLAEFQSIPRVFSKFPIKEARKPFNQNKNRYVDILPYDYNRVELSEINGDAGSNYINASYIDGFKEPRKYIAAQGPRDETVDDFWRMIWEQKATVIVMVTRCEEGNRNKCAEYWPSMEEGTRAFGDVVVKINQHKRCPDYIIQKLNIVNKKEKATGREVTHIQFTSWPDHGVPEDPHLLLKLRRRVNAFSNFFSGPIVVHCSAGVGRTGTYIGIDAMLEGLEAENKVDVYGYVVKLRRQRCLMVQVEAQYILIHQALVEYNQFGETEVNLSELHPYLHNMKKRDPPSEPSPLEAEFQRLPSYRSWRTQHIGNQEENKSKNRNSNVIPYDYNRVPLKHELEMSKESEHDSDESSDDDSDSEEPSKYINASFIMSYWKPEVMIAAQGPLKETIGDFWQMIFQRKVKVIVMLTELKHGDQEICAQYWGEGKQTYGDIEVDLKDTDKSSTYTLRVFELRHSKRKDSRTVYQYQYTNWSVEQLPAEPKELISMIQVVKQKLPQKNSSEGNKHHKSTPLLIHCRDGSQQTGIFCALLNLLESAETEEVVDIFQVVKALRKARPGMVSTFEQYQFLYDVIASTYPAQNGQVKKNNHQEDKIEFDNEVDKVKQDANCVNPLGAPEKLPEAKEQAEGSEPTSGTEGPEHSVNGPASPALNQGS

[9] = target: Tyrosine-protein phosphatase non-receptor type 6 (Homo sapiens) (UniProt P29350); test: Inhibition of GST-tagged SHP1
[10] = target: T5, Tyrosine-protein phosphatase non-receptor type 2 (Homo sapiens) (UniProt P17706); test: Inhibition of GST-tagged TC-PTP
T5 sequence (whole entry): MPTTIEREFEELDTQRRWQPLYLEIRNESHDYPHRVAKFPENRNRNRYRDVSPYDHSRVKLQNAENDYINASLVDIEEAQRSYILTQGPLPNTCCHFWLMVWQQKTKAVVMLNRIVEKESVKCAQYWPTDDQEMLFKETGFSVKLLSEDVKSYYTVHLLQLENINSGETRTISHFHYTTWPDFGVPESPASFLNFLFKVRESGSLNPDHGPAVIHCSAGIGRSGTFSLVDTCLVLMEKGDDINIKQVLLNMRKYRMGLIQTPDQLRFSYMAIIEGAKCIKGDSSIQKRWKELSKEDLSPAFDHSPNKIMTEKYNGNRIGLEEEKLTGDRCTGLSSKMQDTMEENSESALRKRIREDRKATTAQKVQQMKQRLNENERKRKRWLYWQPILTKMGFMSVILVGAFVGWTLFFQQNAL

Tyrosine-protein phosphatase non-receptor type 6 (Homo sapiens), sequence (P29350 whole entry): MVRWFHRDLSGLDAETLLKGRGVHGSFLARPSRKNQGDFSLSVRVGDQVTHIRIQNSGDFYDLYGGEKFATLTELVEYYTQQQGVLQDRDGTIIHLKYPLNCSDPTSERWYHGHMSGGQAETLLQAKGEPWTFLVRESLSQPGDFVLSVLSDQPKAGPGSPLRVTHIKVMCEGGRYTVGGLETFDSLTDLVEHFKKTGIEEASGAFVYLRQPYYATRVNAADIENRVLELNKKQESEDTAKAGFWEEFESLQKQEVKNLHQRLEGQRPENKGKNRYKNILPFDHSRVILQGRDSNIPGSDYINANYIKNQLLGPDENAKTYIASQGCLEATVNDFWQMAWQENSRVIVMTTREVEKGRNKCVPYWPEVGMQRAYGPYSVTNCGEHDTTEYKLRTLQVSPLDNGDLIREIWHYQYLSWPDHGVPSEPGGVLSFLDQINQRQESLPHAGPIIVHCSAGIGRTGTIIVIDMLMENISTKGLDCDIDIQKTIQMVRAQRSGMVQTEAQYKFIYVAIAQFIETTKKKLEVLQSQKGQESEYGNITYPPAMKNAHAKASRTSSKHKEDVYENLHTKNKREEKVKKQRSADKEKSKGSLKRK

| Activity [1] | Activity [2] | inhibition [3] [%] | Compound | further results |
| --- | --- | --- | --- | --- |
| inactive | Dose-dependent effect |  | NC(N)=NN[C@@H]1O[C@H](CO)[C@@H](O)[C@H](O)[C@H]1O |  |
| Active | Dose-dependent effect |  | CSc1ccc(C2C(C#N)=C(N)Oc3[nH]nc(-c4ccccc4Cl)c32)cc1 (stereo unspecified) |  |
| inactive | Dose-dependent effect |  | CNC(=S)NNC(=O)CSCCS(=O)(=O)c1ccccc1 |  |
|  | Dose-dependent effect | 40 | CNC(=S)NNC(=O)c1csc(-c2cccs2)n1 |  |
| Active | Dose-dependent effect | 50 | Cc1cc(C)c2c(c1)[nH]c1nnc(SCC(=O)NCc3cccs3)nc12 | Activity [4]: Active; Activity [5]: Active; Activity [6]: Active |

Further lines, the molecule ahead of its results:

| Compound | Activity [1] | Activity [2] | inhibition [3] [%] | further results |
| --- | --- | --- | --- | --- |
| O=C(CCCn1c(=O)c2cccn2c2cccnc21)NCc1ccccc1F |  | Dose-dependent effect | 45 |  |
| NS(=O)(=O)c1ccc(CCNC(=O)c2ccc(Cn3c(=S)[nH]c4ccc(Br)cc4c3=O)cc2)cc1 | Active | Dose-dependent effect | 55 | Activity [4]: Active; Activity [5]: Active; Activity [6]: Active; Activity (BaF3): Active |
| NNc1ccc(S(=O)(=O)O)cc1 |  | Dose-dependent effect | 70 | Activity [7]: Active; Activity [8]: inactive; Activity [9]: Active; Activity [10]: inactive |
| CCc1ccc(OCC(=O)Nc2ccc(S(N)(=O)=O)cc2)cc1 | inactive | Dose-dependent effect |  |  |
